From ChEMBL document CHEMBL1134294, “A prodrug form of a Plasmodium falciparum glutathione reductase inhibitor conjugated with a 4-anilinoquinoline” (J Med Chem, 2001)

How the values were obtained:
[1] = Susceptibility of compound to hydrolysis at 37 degrees C at pH 5.0 acetate medium; type: ADME
Outline: (§1)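 Prodrug (100 μM final, from 1 mM stock in 10% aqueous DMSO) is incubated at 37 °C in pH 7.4 phosphate buffer (150 mM NaCl, 4 mM NaH₂PO₄, 25 mM NaHCO₃) or pH 5.0 acetate (150 mM NaCl, 10 mM NaOAc). Half-life of ester disappearance is found by HPLC as the mean of two determinations.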

[2] = Susceptibility of compound to hydrolysis at 37 degrees C at pH 7.4 phosphate buffer; type: ADME; outline: as §1
[3] = Susceptibility of compound to hydrolysis at 37 degrees C for RPMI-10% human serum; type: ADME; conditions: RPMI with 10% human serum
Outline: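 Prodrug (100 μM final, from 1 mM stock in 10% aqueous DMSO) is held in RPMI with 10% human serum at 37 °C and sampled from 0 to 77.5 h. Samples are mixed with EtOH plus internal reference, centrifuged, and the supernatant is analysed by HPLC. Half-life of ester disappearance is the mean of two determinations.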

[4] = target: Glutathione reductase (Plasmodium falciparum K1) (UniProt Q94655); test: Effect on glutathione reductase activity of chloroquine-resistant Plasmodium falciparum K1 in culture after 24 hrs treatment at 150 nM conc; type: functional
Outline: (§2)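 After 24 h exposure of synchronized K1 ring cultures, parasites were saponin-isolated and freeze-thaw extracts prepared. GR activity was assayed at 25 °C with 100 μM NADPH and 100 μM GSSG in 47 mM potassium phosphate, 200 mM KCl, 1 mM EDTA, pH 6.9, following NADPH consumption at 340 nm.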

[5] = target: Glutathione reductase (Plasmodium falciparum K1) (UniProt Q94655); test: Effect on glutathione reductase activity of chloroquine-resistant Plasmodium falciparum K1 in culture after 24 hrs treatment at 30 nM conc; type: functional; outline: as §2
[6] = target: T1, Glutathione S-transferase (Plasmodium falciparum) (UniProt Q8ILQ7); test: Effect on glutathione S-transferase (GST) activity of chloroquine-resistant Plasmodium falciparum K1 in culture after 24 hrs treatment at 500 nM conc; type: functional
T1 sequence (whole entry): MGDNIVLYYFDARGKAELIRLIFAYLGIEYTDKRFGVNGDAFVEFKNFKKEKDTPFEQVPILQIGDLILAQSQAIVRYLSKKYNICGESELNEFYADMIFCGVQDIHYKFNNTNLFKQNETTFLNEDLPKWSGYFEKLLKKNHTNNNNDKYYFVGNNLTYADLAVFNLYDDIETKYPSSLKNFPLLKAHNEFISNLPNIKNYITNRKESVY
Outline: (§3)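 K1 ring-stage cultures (sorbitol-synchronized, 5% hematocrit, 3.7% parasitemia) treated 24 h. Parasites were released with 0.02% saponin (10 min, 37 °C), freeze-thawed three times and the supernatant assayed. GST activity was read spectrophotometrically at 340 nm with 0.5 mM CDNB and 1 mM GSH in 100 mM potassium phosphate, 1 mM EDTA, pH 6.5. Reported as mU/mg protein.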

[7] = target: T1, Glutathione S-transferase (Plasmodium falciparum); test: Effect on glutathione S-transferase (GST) activity of chloroquine-resistant Plasmodium falciparum K1 in culture after 24 hrs treatment at 150 nM conc; type: functional; outline: as §3
[8] = target: T1, Glutathione S-transferase (Plasmodium falciparum); test: Effect on glutathione S-transferase (GST) activity of chloroquine-resistant Plasmodium falciparum K1 in culture after 24 hrs treatment at 30 nM conc; type: functional; outline: as §3
[9] = test system: Mus musculus; test: Percentage of parasitaemia on day 11 in mice infected with Plasmodium berghei (ip, 40 mg/kg); type: functional
Outline: (§4)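 Female Swiss CD-1 mice (four-week-old, 20–25 g, three per group) are infected ip with about 10⁷ P. berghei ANKA 65 parasitized erythrocytes from a donor. On the day of infection they receive 40 mg/kg orally in 100% DMSO, then daily ip for 4 days. Parasitemia is counted daily. Controls get DMSO only.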

[10] = test system: Mus musculus; test: Percentage of parasitaemia on day 18 in mice infected with Plasmodium berghei (ip, 40 mg/kg); type: functional; outline: as §4
[11] = test system: Mus musculus; test: Percentage of parasitaemia on day 4 in mice infected with Plasmodium berghei (ip, 40 mg/kg); type: functional; outline: as §4
[12] = test system: Mus musculus; test: Percentage excess MST, when used as the chlorohydrate in mice infected with Plasmodium berghei (i.p., 40 mg/kg); type: functional; conditions: route intraperitoneal
Outline: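 Female Swiss CD-1 mice (four weeks, 20–25 g), three per group, were infected ip with about 10^7 P. berghei ANKA parasitized erythrocytes. Dosing was 40 mg/kg in 100% DMSO, given orally at infection, then ip over the following 4 days. Parasitemia was counted daily. Activity was scored as percentage excess mean survival time over DMSO-treated infected controls.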

[13] = test system: Plasmodium falciparum; test: Effective dose against chloroquine-resistant Plasmodium falciparum FcB1R; type: functional
Outline: (§5)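 Asynchronous cultures in human erythrocytes (0.5% parasitemia, 1% hematocrit) received serially diluted drug, DMSO ≤0.1%. After 24 h at 37 °C, 0.5 μCi [3H]hypoxanthine was added and incubation continued another 24 h. Growth inhibition was taken versus drug-free control, ED50 read from the concentration–response curve, and reported as mean of ≥3 independent experiments.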

[14] = test system: Plasmodium falciparum; test: In vitro efficacy for chloroquine-resistant Plasmodium falciparum W2; type: functional; conditions: read-out: ED50 (the source's name); outline: as §5
[15] = test system: Plasmodium falciparum; test: Effect on nucleic acid of chloroquine-resistant Plasmodium falciparum K1 culture after 24 hrs at 30 nM; type: functional
Outline: (§6)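 Synchronized K1 ring cultures were treated 24 h, then saponin-isolated and freeze-thawed. Extract was diluted in 150 mM KH2PO4, pH 8.0, and nucleic acid and protein were estimated from absorbance at 260 and 280 nm. Protein was also measured by dye-binding assay with BSA standard.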

[16] = test system: Plasmodium falciparum; test: Effect on nucleic acid of chloroquine-resistant Plasmodium falciparum K1 culture after 24 hrs at 500 nM; type: functional; outline: as §6
[17] = test system: Plasmodium falciparum; test: Effect on protein of chloroquine-resistant Plasmodium falciparum K1 culture after 24 hrs at 150 nM; type: functional; outline: as §6
[18] = test system: Plasmodium falciparum; test: Effect on protein of chloroquine-resistant Plasmodium falciparum K1 culture after 24 hrs at 30 nM; type: functional; outline: as §6
[19] = test system: Plasmodium falciparum; test: Effect on protein of chloroquine-resistant Plasmodium falciparum K1 culture after 24 hrs at 500 nM; type: functional; outline: as §6
[20] = test system: Plasmodium falciparum; test: In vitro efficacy for chloroquine-resistant Plasmodium falciparum FcB1; type: functional; conditions: read-out: ED50 (the source's name); outline: as §5
[21] = test system: Plasmodium falciparum; test: In vitro efficacy for chloroquine-resistant Plasmodium falciparum K1; type: functional; conditions: read-out: ED50 (the source's name); outline: as §5
[22] = test system: Plasmodium falciparum; test: Effect on glutathione reductase activity of chloroquine-resistant Plasmodium falciparum K1 culture after 24 hrs at 500 nM; type: functional; outline: as §2
[23] = test system: Plasmodium falciparum; test: Effect on glutathione content of chloroquine-resistant Plasmodium falciparum K1 culture after 24 hrs at 150 nM; type: functional
Outline: (§7)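 Sorbitol-synchronized K1 rings (5% hematocrit, 3.7% parasitemia) exposed 24 h, then saponin-lysed and freeze-thawed. Extract (40 μL) was deproteinized with 2 volumes of 5% sulfosalicylic acid. Total glutathione was measured by GR-coupled DTNB-GSH recycling against a GSH standard curve. Expressed as nmol/mg protein.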

[24] = test system: Plasmodium falciparum; test: Effect on glutathione content of chloroquine-resistant Plasmodium falciparum K1 culture after 24 hrs at 30 nM; type: functional; outline: as §7
[25] = test system: Plasmodium falciparum; test: Effect on glutathione content of chloroquine-resistant Plasmodium falciparum K1 culture after 24 hrs at 500 nM; type: functional; outline: as §7
[26] = test system: Plasmodium falciparum; test: Effect on nucleic acid of chloroquine-resistant Plasmodium falciparum K1 culture after 24 hrs at 150 nM; type: functional; outline: as §6
[27] = test system: Plasmodium falciparum; test: In vitro efficacy for chloroquine-sensitive Plasmodium falciparum D6; conditions: read-out: ED50 (the source's name)
[28] = test system: Plasmodium falciparum; test: In vitro efficacy for chloroquine-sensitive Plasmodium falciparum F32; conditions: read-out: ED50 (the source's name)
[29] = test system: Plasmodium falciparum; test: In vitro efficacy for chloroquine-sensitive Plasmodium falciparum Thai strain; conditions: read-out: ED50 (the source's name)
[30] = test system: Plasmodium berghei; test: Parasitaemia (%) on day 4 in Plasmodium berghei infected mice (Mus musculus) at 40 mg/kg intraperitoneal dose; type: functional; outline: as §4
[31] = target: T2, Glutathione reductase, mitochondrial (Homo sapiens) (UniProt P00390); test: Competitive inhibition of human Glutathione Reductase
T2 sequence (whole entry): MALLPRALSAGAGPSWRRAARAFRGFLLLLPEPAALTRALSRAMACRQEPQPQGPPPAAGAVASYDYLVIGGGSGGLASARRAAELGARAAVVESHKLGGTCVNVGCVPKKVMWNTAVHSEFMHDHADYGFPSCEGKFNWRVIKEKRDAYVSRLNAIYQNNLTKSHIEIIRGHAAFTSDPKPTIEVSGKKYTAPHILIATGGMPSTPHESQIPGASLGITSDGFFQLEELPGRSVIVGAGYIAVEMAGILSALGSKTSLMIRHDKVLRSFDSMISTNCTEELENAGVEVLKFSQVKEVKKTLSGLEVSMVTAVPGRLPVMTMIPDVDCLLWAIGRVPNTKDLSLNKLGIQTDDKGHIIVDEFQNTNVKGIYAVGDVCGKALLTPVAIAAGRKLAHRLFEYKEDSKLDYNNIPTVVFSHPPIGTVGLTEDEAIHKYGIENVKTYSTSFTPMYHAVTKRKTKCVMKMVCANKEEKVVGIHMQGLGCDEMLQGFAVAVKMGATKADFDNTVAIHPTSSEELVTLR

[32] = target: T3, Glutathione reductase, mitochondrial (Homo sapiens, UniProt P00390); test: In vitro inhibition of human Glutathione Reductase
T3 sequence (P00390 whole entry): T2 sequence (whole entry)
Outline: (§8)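 Recombinant purified GR (about 5 mU/ml) with 100 μM NADPH in 47 mM potassium phosphate, 200 mM KCl, 1 mM EDTA, pH 6.9, at 25 °C. Enzyme, NADPH and inhibitor are premixed and the reaction is started with 100 μM GSSG. NADPH loss is read at 340 nm. IC50 is taken from increasing inhibitor concentrations in 1% final DMSO, run in duplicate.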

[33] = target: Glutathione reductase (Plasmodium falciparum 3D7, UniProt O15770); test: In vitro inhibition of Plasmodium falciparum Glutathione Reductase; design: species or system FcB1; outline: as §8
[34] = target: Glutathione reductase (Plasmodium falciparum 3D7) (UniProt O15770); test: Competitive inhibition of Plasmodium falciparum Glutathione Reductase; conditions: Plasmodium falciparum FcB1
[35] = read-out: ED50 (the source's name)

Chain of Glutathione reductase (O15770 whole entry): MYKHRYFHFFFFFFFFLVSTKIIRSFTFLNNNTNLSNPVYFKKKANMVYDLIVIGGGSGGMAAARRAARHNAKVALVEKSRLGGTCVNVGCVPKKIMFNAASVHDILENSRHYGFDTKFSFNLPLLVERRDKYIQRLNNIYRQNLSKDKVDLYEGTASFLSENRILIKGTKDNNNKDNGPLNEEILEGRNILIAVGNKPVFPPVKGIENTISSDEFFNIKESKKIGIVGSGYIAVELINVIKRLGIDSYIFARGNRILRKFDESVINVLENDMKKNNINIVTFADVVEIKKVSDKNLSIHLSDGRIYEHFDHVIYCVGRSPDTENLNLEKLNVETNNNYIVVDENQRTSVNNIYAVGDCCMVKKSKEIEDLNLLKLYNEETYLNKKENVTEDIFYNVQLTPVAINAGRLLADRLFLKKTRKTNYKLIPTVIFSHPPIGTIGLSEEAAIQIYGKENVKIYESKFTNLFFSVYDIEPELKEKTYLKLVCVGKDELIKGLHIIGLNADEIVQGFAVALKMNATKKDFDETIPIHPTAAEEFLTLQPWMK
Chain of Glutathione reductase (Plasmodium falciparum 3D7) (O15770 whole entry): as above
Chain of Glutathione reductase (Plasmodium falciparum K1) (Q94655 whole entry): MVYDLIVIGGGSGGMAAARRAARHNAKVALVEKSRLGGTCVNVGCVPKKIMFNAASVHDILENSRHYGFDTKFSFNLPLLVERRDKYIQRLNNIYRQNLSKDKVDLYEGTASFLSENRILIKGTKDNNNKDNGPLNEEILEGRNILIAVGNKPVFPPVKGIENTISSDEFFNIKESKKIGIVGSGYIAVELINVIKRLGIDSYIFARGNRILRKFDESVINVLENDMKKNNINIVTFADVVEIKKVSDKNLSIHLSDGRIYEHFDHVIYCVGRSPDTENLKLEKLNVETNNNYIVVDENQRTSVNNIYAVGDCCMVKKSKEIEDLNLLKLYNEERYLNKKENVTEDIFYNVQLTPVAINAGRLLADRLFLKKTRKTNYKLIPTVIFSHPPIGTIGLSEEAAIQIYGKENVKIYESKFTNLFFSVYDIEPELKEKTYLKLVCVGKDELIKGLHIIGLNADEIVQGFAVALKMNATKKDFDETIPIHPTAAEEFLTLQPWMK

`CC1=C(CCCCCC(=O)OCc2cc(NC(=O)CN3CCCCC3)cc(Nc3ccnc4cc(Cl)ccc34)c2)C(=O)c2ccccc2C1=O` gave a half-life [1] of over 80 h, a half-life [2] of over 80 h and a half-life [3] of over 80 h. The GR activity [4] was 8 mU mg-1, the GR activity [5] was 30 mU mg-1 and the GST activity [6] was 9.5 mU mg-1. It also gave a GST activity [7] of 4.3 mU mg-1, a GST activity [8] of 3.7 mU mg-1 and a Parasitaemia [9] of 9%. For the same compound, the Parasitaemia [10] was 48%, the Parasitaemia [11] was under 0.1% and the “Excess MST” value [12] was 178%. The EC50 ([13]; read-out: ED50) was 23.1 nM, the EC50 [14] was 26.4 nM and the Nucleic acids [15] was 89 ng/mg. It also gave a Nucleic acids [16] of 81 ng/mg, a Protein [17] of 0.6 mg/mL and a Protein [18] of 1.1 mg/mL. For the same compound, the Protein [19] was 0.4 mg/mL, the EC50 [20] was 23.1 nM and the EC50 [21] was 29.3 nM. For the same compound, the GR activity [22] was 6 mU mg-1, the Glutathione [23] was under 1 nM/mg and the Glutathione [24] was 14.8 nM/mg. It also gave a Glutathione [25] of under 1 nM/mg, a Nucleic acids [26] of 79 ng/mg and an EC50 [27] of 27.7 nM. It also gave an EC50 [28] of 25.8 nM and an EC50 [29] of 36.5 nM.
Work on `CC1=C(CCCCC(=O)OCc2cc(NC(=O)CN3CCCCC3)cc(Nc3ccnc4cc(Cl)ccc34)c2)C(=O)c2c(O)cccc2C1=O` yielded a half-life [1] of over 80 h, a half-life [2] of over 80 h and a half-life [3] of over 80 h. For the same compound, the “Excess MST” value [12] was 39%, the EC50 ([13]; read-out: ED50) was 28.7 nM and the Parasitaemia [30] was 9%.
With `CC1=C(CCCCCC(=O)OCc2cc(NC(=O)CN3CCCCC3)cc(Nc3ccnc4cc(Cl)ccc34)c2)C(=O)c2c(O)cccc2C1=O` the EC50 ([13]; read-out: ED50) was 56 nM.
`CC1=C(CCC(=O)OCc2cc(NC(=O)CN3CCCCC3)cc(Nc3ccnc4cc(Cl)ccc34)c2)C(=O)c2ccccc2C1=O` gave an EC50 [13, 35] of 144000 nM.
In the case of `CC1=C(CCCCC(=O)O)C(=O)c2c(O)cccc2C1=O`, the Ki.c [31] is reported as 1100 nM, the IC50 [32] is reported as 1000 nM and the EC50 [13, 35] is reported as 7700 nM. The IC50 [33] was 2500 nM and the Ki.c [34] was 2400 nM.
With `CC1=C(CCCCCC(=O)O)C(=O)c2c(O)cccc2C1=O` the Ki.c [31] was 750 nM, the IC50 [32] was 750 nM and the EC50 [13, 35] was 8200 nM. For the same compound, the IC50 [33] was 1300 nM and the Ki.c [34] was 2300 nM.
In the case of `O=C(CN1CCCCC1)Nc1cc(COC(=O)CCCCCc2ccccc2)cc(Nc2ccnc3cc(Cl)ccc23)c1`, the EC50 ([13]; read-out: ED50) is reported as 368 nM.
In the case of `CC1=C(CCCCCC(=O)O)C(=O)c2ccccc2C1=O`, the Ki.c [31] is reported as 1900 nM, the IC50 [32] is reported as 2600 nM and the EC50 [13, 35] is reported as 3500 nM. It also gave an IC50 [33] of 500 nM and a Ki.c [34] of 500 nM.
